In brackets after ≈: the same amount, converted by molar mass. Activity calls are given as the source filed them. The calls are words filed in the database; no cut-off is given here.
Assays:
[1] = system: Mycobacterium tuberculosis; assay: Antimycobacterial activity against wild-type Mycobacterium tuberculosis H37Rv ATCC 27294 after 16 to 18 days by BACTEC 7H12B microdilution method; format: functional
[2] = system: Mycobacterium tuberculosis; assay: Bactericidal activity against Mycobacterium tuberculosis infected in human THP1 cells at 1 ug/ml for 7 days; format: functional, THP-1
How it was run: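 Adherent THP-1 macrophages infected with Mtb were exposed to compound at 1 μg/mL for 7 days at 37 °C. Kill was expressed as log reduction versus the untreated control.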

[3] = target: Voltage-gated inwardly rectifying potassium channel KCNH2 (Homo sapiens, UniProt Q12809); assay: Inhibition of human ERG by patch clamp electrophysiological analysis
Chain of Voltage-gated inwardly rectifying potassium channel KCNH2 (Q12809 whole entry): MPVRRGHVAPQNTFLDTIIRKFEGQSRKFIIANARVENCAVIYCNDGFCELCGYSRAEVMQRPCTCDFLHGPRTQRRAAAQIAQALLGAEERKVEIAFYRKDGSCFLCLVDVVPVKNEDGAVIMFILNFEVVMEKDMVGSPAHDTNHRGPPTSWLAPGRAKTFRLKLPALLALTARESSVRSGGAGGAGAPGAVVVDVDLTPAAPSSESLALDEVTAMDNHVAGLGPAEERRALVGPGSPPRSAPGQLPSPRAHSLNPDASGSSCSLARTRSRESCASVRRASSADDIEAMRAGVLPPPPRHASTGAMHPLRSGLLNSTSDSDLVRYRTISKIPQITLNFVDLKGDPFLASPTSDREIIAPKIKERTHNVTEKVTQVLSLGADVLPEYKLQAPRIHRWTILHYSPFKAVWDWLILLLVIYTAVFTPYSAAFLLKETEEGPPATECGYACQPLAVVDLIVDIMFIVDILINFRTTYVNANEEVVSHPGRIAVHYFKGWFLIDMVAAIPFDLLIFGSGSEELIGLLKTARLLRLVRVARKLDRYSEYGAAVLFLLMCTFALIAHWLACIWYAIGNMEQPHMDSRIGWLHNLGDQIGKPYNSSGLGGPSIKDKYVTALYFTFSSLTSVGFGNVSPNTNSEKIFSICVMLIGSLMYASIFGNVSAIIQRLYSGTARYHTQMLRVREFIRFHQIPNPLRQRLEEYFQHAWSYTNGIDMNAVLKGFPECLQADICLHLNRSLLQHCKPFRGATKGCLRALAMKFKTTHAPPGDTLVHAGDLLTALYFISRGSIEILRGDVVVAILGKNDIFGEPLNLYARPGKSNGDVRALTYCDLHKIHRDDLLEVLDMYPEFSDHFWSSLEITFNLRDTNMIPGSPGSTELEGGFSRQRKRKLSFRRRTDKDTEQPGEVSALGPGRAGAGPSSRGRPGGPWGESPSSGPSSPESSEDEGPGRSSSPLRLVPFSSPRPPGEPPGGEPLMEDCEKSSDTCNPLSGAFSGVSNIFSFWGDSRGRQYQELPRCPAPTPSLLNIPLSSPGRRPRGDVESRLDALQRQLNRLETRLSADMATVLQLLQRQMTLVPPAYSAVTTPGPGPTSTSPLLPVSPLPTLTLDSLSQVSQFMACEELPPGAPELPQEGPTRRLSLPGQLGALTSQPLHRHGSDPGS

[4] = Octanol-sodium phosphate buffer partition coefficient, log D of the compound at 10 mM at pH 7.4 by shake-flask method; format: physicochemical
[5] = Fraction unbound in aminobenzotriazole-pretreated BALB/c mouse plasma infected with Mycobacterium tuberculosis by LC-MS/MS analysis; format: ADME, cell-free
[6] = system: Mycobacterium tuberculosis; assay: Antimycobacterial activity against Mycobacterium tuberculosis infected in aminobenzotriazole-pretreated BALB/c mouse chronic tuberculosis model assessed as reduction in log10CFU at 40 to 80 mg/kg, po bid for 20 days; format: functional; conditions: dose mg/kg 40-80
How it was run: (§1)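 Aerosol-infected BALB/c mice in BSL3, three per group. Treatment began 3 days (acute) or 4 weeks (chronic) after infection. ABT 100 mg/kg po in water was given 2 h before oral gavage of compound in 5% dextrose (pH 4−5 with acetic acid), 10 mL/kg, twice daily at 8 h intervals. Courses were 20 days (7 days/week) or 8 weeks (6 days/week). Lung homogenates were plated on 7H11 for cfu.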

[7] = system: Mus musculus; assay: fT>MIC in BALB/c mouse infected with Mycobacterium tuberculosis at 20 mg/kg, po
How it was run: (§2)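 PK was measured in infected, ABT-pretreated mice during efficacy dosing (oral, 5% dextrose pH 4−5) on day 18 or 19. Saphenous blood was taken at 5, 15 and 30 min and 1, 2, 4 and 6 h. Plasma was precipitated with acetonitrile and analysed by LC−MS/MS. AUC came from noncompartmental analysis; free AUC/MIC and %free T>MIC used the unbound fraction and MIC.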

[8] = Oral bioavailability in rat at 40 mg/kg by LC-MS/MS analysis; format: ADME, organism-based; conditions: in vivo
How it was run: (§3)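 Rats were dosed with the 5% dextrose (pH 4−5) formulation, 5 mg/kg iv and 40 mg/kg po. Plasma was precipitated with acetonitrile and analysed by LC−MS/MS with a carbamazepine internal standard. Parameters were derived by noncompartmental analysis.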

[9] = Apparent permeability from basolateral to apical side in human Caco2 cells; format: ADME, cell-based; conditions: Caco-2
[10] = Ratio of fAUC in aminobenzotriazole-pretreated Mycobacterium tuberculosis infected BALB/c mouse at 20 mg/kg, po to MIC for wild-type Mycobacterium tuberculosis H37Rv ATCC 27294; how it was run: as §2
[11] = target: DNA gyrase subunit B (Mycobacterium smegmatis, UniProt P0C559); assay: Inhibition of Mycobacterium smegmatis DNA gyrase-B ATPase activity; set-up: species or system Mycolicibacterium smegmatis
Chain of DNA gyrase subunit B (P0C559 whole entry): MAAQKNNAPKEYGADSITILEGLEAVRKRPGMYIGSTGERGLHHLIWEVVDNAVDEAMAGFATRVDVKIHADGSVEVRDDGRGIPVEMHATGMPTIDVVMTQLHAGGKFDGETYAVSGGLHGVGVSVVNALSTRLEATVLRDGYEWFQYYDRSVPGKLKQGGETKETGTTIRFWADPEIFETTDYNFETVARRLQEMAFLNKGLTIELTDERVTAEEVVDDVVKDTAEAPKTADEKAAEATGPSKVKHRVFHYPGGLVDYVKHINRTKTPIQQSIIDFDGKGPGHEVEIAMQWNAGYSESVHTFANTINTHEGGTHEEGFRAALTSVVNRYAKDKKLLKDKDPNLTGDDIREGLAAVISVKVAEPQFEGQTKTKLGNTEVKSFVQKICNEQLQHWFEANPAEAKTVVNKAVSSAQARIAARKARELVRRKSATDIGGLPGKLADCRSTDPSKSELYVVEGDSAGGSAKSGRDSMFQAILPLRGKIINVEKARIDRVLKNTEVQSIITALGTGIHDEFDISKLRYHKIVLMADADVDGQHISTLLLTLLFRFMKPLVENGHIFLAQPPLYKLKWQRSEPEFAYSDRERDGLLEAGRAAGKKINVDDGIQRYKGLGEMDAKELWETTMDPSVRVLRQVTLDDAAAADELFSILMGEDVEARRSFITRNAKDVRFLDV

[12] = target: DNA gyrase subunit A/DNA gyrase subunit B (Mycobacterium tuberculosis (strain ATCC 25618 / H37Rv), UniProt P9WG45+P9WG47); assay: Inhibition of Mycobacterium tuberculosis H37Rv DNA gyrase holoenzyme-mediated supercoiling of pBR322 DNA after 90 mins by agarose gel electrophoresis
Chain of DNA gyrase subunit A/DNA gyrase subunit B (P9WG45 whole entry): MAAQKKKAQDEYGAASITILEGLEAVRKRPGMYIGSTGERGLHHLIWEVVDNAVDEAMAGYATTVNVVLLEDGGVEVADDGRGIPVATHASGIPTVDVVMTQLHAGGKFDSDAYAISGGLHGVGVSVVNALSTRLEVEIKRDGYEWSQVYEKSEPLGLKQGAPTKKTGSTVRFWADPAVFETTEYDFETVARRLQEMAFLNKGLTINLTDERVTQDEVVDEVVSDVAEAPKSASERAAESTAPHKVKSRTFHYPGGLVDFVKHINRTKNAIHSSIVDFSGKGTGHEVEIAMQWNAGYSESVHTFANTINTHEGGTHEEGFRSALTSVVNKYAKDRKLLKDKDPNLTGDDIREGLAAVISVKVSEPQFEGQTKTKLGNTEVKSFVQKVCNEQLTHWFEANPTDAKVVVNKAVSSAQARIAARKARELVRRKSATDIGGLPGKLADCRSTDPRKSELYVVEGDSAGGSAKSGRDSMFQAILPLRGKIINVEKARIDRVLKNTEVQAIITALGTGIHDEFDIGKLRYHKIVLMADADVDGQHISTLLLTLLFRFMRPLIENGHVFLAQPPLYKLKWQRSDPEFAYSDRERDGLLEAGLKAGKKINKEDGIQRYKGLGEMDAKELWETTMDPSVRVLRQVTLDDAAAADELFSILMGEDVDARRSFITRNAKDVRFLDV
Chain of DNA gyrase subunit A/DNA gyrase subunit B (P9WG47 whole entry): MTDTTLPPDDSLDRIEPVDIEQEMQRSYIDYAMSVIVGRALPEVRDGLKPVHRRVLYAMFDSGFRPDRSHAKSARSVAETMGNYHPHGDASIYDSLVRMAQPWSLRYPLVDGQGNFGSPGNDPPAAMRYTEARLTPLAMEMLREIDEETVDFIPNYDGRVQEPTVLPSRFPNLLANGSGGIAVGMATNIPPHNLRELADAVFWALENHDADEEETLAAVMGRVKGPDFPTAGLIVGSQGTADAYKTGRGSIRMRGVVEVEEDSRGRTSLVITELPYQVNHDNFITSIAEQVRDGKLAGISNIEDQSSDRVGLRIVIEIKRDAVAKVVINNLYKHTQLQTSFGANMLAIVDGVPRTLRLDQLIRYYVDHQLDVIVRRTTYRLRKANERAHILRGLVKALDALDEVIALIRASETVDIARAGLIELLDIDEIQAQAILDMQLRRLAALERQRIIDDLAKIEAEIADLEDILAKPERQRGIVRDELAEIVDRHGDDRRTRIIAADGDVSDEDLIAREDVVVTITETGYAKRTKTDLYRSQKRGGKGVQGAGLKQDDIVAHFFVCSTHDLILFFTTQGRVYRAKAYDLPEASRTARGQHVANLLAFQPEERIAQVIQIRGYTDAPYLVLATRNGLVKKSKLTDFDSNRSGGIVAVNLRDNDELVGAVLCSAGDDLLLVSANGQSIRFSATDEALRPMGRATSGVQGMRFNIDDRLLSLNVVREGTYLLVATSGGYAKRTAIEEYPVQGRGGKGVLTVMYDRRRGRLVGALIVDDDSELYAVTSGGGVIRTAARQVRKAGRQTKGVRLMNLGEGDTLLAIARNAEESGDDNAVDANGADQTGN

[13] = Apparent permeability from apical to basolateral side in human Caco2 cells; format: ADME, cell-based; conditions: Caco-2
[14] = system: Mycobacterium tuberculosis; assay: Antimycobacterial activity against Mycobacterium tuberculosis infected in aminobenzotriazole-pretreated BALB/c mouse chronic tuberculosis model assessed as reduction in log10CFU at 40 to 80 mg/kg, po bid for 8 weeks; format: functional, organism-based; how it was run: as §1
[15] = Clearance in rat at 40 mg/kg, po and 5 mg/kg, iv by LC-MS/MS analysis; format: ADME, organism-based; conditions: in vivo; how it was run: as §3
[16] = system: Mycobacterium tuberculosis; assay: Antimycobacterial activity against Mycobacterium tuberculosis clinical isolates after 2 to 4 weeks by BACTEC 460 radiometric assay; format: functional
[17] = system: Mycobacterium tuberculosis; assay: Antimycobacterial activity against Mycobacterium tuberculosis infected in aminobenzotriazole-pretreated BALB/c mouse acute tuberculosis model assessed as reduction in bacterial burden at 20 mg/kg, po bid for 20 days; format: functional, organism-based; set-up: dose 20 mg/kg; how it was run: as §1

Row | SMILES | MIC [1] [µg/mL] | IC50 [3] [µM] | logD at 10000 µM [4] | Papp B→A [9] [×10⁻⁶ cm/s] | IC50 [11] [µM] | IC50 [12] [µM] | Papp A→B [13] [×10⁻⁶ cm/s] | also measured
1 | COc1c(N2C[C@@H]3CCCN[C@@H]3C2)c(F)cc2c(=O)c(C(=O)O)cn(C3CC3)c12 [MOXIFLOXACIN] | 0.06 (≈ 0.149 µM) |  |  |  |  |  |  | LCK [2]: 2.3
2 | COc1cnc2ccc(=O)n(CCN3CC[C@@H](NCc4ccc5c(n4)NC(=O)CO5)[C@@H](OC)C3)c2c1 | 0.13 (≈ 0.263 µM) | > 100 | 0.4 |  |  |  |  | 
3 | NNC(=O)c1ccncc1 [ISONIAZID] | 0.06 (≈ 0.438 µM) |  |  |  |  |  |  | 
4 | O=C(O)c1cn(C2CC2)c2cc(N3CCNCC3)c(F)cc2c1=O [CIPROFLOXACIN] | 0.25 (≈ 0.754 µM) |  |  |  |  |  |  | 
5 | Cc1ncc(CNC2CCN(CCn3c(=O)ccc4c3ccc(=O)n4C)CC2)cc1C#N | > 32 | 33 | -0.6 |  |  |  |  | 
6 | COc1ccc2c(ccc(=O)n2CCN2CCC(NCc3cnc(C)c(C#N)c3)CC2)n1 | 4 (≈ 9.25 µM) | 10 |  |  |  |  |  | 
7 | COc1cnc2ncc(=O)n(CCN3CCC(NCc4cnc(C)c(C#N)c4)CC3)c2c1 | 0.13 (≈ 0.3 µM) | > 100 | 0.38 |  |  |  |  | 
8 | Cc1ncc(CNC2CCN(CCn3c(=O)ccc4ccc(C#N)cc43)CC2)cc1C#N | 0.06 (≈ 0.141 µM) | 26 | 1.3 | 7.4 | > 100 | 0.25 | 13.6 | fraction unbound [5]: 0.43; log10cfu [6]: 0.5; fT>MIC [7]: 58%; bioavailability [8]: > 100%; fAUC/MIC [10]: 159; Activity [14]: Active; clearance [15]: 41 mL/min/kg
9 | COc1ccc2ccc(=O)n(CCN3CCC(NCc4ccc5c(n4)NC(=O)CO5)CC3)c2n1 | 0.25 (≈ 0.538 µM) | 21 | 0.8 | 25 | > 100 | 0.15 | 1.1 | 
10 | CO[C@H]1/C=C/O[C@@]2(C)Oc3c(C)c(O)c4c(O)c(c(/C=N/N5CCN(C)CC5)c(O)c4c3C2=O)NC(=O)/C(C)=C\C=C\[C@H](C)[C@H](O)[C@@H](C)[C@@H](O)[C@@H](C)[C@H](OC(C)=O)[C@@H]1C [RIFAMPIN] | 0.015 (≈ 0.0182 µM) |  |  |  |  |  |  | 
11 | N#Cc1ccc2ccc(=O)n(CCN3CCC(NCc4cc5c(cn4)OCCO5)CC3)c2c1 | 2 (≈ 4.49 µM) |  | 0.7 | 38.3 | > 100 | 1.05 | 1.9 | 
12 | N#Cc1ccc2ccc(=O)n(CCN3CCC(NCc4ccc5c(n4)NC(=O)CO5)CC3)c2c1 | 0.13 (≈ 0.284 µM) |  | 0.4 | 12.6 | > 100 | 0.11 | 2 | MIC90 [16]: < 0.5 µg/mL; Activity [17]: Active; bioavailability [8]: 11%; clearance [15]: 187 mL/min/kg
13 | Cc1ncc(CN[C@@H]2CCN(CCn3c(=O)ccc4ncc(F)cc43)C[C@@H]2F)cc1C#N | 0.25 (≈ 0.57 µM) |  | 0.92 | 15.4 |  |  | 17.7 | bioavailability [8]: > 100%; clearance [15]: 30 mL/min/kg

From ChEMBL document CHEMBL3286091, “Novel N-linked aminopiperidine-based gyrase inhibitors with improved hERG and in vivo efficacy against Mycobacterium tuberculosis” (J Med Chem, 2014)
